# High-throughput results as filed in PubChem.
# S1P3 antagonist: S1P3 receptor antagonists, primary screen, cell-based; CHO S1P3 NFAT-BLA reporter, FRET fluorescence, antagonist mode; inhibition, % at 4.98 µM; 170,000 tested, 0.27% active;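 active = inhibition above the plate cutoff, the mean inhibition of test wells on that plate plus 3 SD, cut at about 28% in these data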;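 note: cells challenged with S1P at its EC80 of 0.8 µM; blue over green emission ratio from cleaved BLA substrate after 4 h stimulation; 0% = S1P-stimulated wells and 100% = unstimulated DMSO-only wells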
# Target sequence (Q99500 whole entry, looked up): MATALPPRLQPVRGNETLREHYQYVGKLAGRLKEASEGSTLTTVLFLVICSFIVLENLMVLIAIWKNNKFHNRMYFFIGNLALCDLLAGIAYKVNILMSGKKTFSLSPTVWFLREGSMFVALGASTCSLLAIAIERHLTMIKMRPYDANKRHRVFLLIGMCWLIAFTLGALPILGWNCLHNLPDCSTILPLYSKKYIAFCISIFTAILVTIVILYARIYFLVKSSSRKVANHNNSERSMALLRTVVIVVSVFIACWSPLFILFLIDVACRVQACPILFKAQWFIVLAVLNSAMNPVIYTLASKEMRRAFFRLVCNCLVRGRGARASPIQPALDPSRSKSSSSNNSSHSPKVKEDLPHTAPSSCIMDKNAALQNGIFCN
# CHOP inhibitor: inhibitors of CHOP promoter induction, primary screen, cell-based, unfolded protein response, luciferase reporter; CHO-K1 CHOP-promoter luciferase, tunicamycin-induced, 15-18 h; inhibition, % at 10 µM; 220,000 tested, 3.8% active;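 active = compounds that reduced the stress-induced luciferase reporter signal by more than about 70% of percent inhibition, limit read from the data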;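 note: 0% = tunicamycin plus vehicle and 100% = wells without tunicamycin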
# Hsp70 act: Hsp70 transcriptional activators, primary screen, cell-based, HeLa, Hsp70 promoter luciferase, luminescence, 10 µM. 200,000 tested, 0.04% active. activation, % at 10 µM. HeLa Hsp70 promoter luciferase reporter; scaled: vehicle 0, proteasome-inhibitor control 100%. AID 1203, 2008;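 active = activation above the mean across all tested compounds plus 3 SD, cutoff set per campaign, cut at about 5.5% in these data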;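 note: 100% = MG132 at 30 µM as the positive control and 0% = DMSO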
# Mdm2 ligase inh: MDM2-luciferase reporter signal enhancers, primary screen, MDM2 E3 ligase inhibitor project, cell-based, luminescence, 1536-well | cell-based MDM2 ubiquitination luciferase reporter, 2 h; 0 = plate control, 100 = twice control, blank-subtracted | signal enhancement, % at 5 µM | 210,000 tested, 0.11% active | AID 1230, 2008;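 active = signal enhancement of 30% or more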;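 note: luminescence tracks abundance of the self-degrading MDM2-luciferase fusion protein; higher signal means inhibition of MDM2 E3 ligase activity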
#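 system = mammalian cells stably expressing self-ubiquitinating, self-degrading MDM2 E3–luciferase fusion | quantity = 2000 cells per well seeded | incubation = 4 h cell settling then 2 h compound exposure, 37 °C | signal = SteadyLite luminescence, 15 min reagent step | benchmarks = plate control and blank wells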
# CHOP confirm: retest of CHOP induction inhibitors, confirmation, cell-based | shares compounds with CHOP inhibitor | CHO-CHOP promoter luciferase reporter, tunicamycin-induced, luminescence | inhibition, % at 10 µM | 2,100 tested, 45% active | AID 504437, 2011;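 active = mean of three repeat readings of reporter signal inhibition above a set limit, cut at about 70% in these data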;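 note: 0% = tunicamycin plus vehicle and 100% = wells lacking tunicamycin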
# * marks the source's active call; other numbers are inactive results; nt = no result shown. Shown are actives, neighbours in structure and some others; about 4% of the full set was active somewhere.
SMILES,S1P3 antagonist,CHOP inhibitor,Hsp70 act,Mdm2 ligase inh,CHOP confirm
O=C(CCN1C(=O)/C(=C/C=C/c2ccccc2)SC1=S)Nc1cccnc1,6,102*,0,3,30
Cc1cc(C)cc(N(CC(=O)Nc2ccc(-c3nc4ccc(C)cc4s3)cc2)S(C)(=O)=O)c1,-11,52,0,-5,nt
O=C(CSc1ncnc2ccccc12)NCCc1ccccc1,7,-12,0,1,nt
CCCNc1nc(OCC(F)(F)F)nc(OCC(F)(F)F)n1,nt,16,0,nt,nt
CCOC(=O)C1=C(O)c2ccccc2C(=O)/C1=C\c1ccc(C)cc1,-2,-29,0,-22,nt
COc1ccc(/C=N\NC(=O)COc2ccc(C(C)(C)C)cc2)cc1Cn1nc(C)cc1C,nt,110*,0,-17,104*
COc1ccc(CNc2nc(C)c([N+](=O)[O-])c(C)c2C#N)cc1,-6,20,0,-12,nt
COc1ccc(C(=O)NC(=O)Nc2cc(C)ccn2)cc1,7,105*,0,-94,103*
O=c1c2ccccc2[nH]c(=S)n1C1CCCCC1,-2,40,0,2,nt
N#C/C(=C\c1ccncc1)C(N)=O,-19,-20,0,-4,nt
COc1ccc(N(CC(=O)N2CCC(Cc3ccccc3)CC2)S(C)(=O)=O)cc1,-3,3,0,5,nt
CCOC(=O)n1c(=O)n(Cc2ccccc2)c2ccccc21,nt,48,0,-18,nt
Brc1csc(C=Nc2ccc3c(c2)OCCOCCOCCOCCO3)c1,-23,-18,0,0,nt
COCc1nnc(NC(=O)CCN2C(=O)c3ccccc3C2=O)s1,nt,99*,0,-16,10
O=C(COCC(=O)Nc1cccc(C(F)(F)F)c1)Nc1cccc(C(F)(F)F)c1,nt,103*,0,-13,116*
CN1CCN(c2ccccc2NC(=O)c2ccc(OCc3ccccc3)cc2)CC1,16,65,0,7,nt
Cc1cc(/C=N/n2cnnc2)c(C)n1-c1ccc(OCc2ccc(Cl)cc2)cc1,nt,99*,0,-16,91*
COc1ccc(CCNC(=O)C(=O)NCCOc2ccccc2)cc1OC,12,-1,0,-2,nt
O=C1CC(c2ccco2)CC(O)=C1C=Nc1ccccc1-c1ccccc1 (configuration not stated),23,104*,1,-13,95*
CCOC(=O)c1c(C)[nH]c(O)c1C=Nc1ccc(Cl)cc1,nt,103*,0,-11,110*
Cc1cn(-c2ccccc2)c(C)c1/C=N\Nc1nc(N2CCOCC2)nc(N2CCOCC2)n1,-6,39,0,-9,nt
COc1ccc(NC(=S)NC(NC(=O)/C=C/c2ccccc2)C(Cl)(Cl)Cl)cc1 (configuration not stated),nt,107*,0,-23,122*
COc1cccc(-c2nnc(NC(=O)c3cccc(F)c3)o2)c1,-10,-61,nt,-8,nt
CC(/C=C/c1ccc2c(c1)OCO2)=N/NC(=O)c1cccnc1,9,-2,1,14,nt
O=[N+]([O-])c1ccccc1Sc1nccn1Cc1ccccc1,2,0,0,-6,nt
SMILES,S1P3 antagonist,CHOP inhibitor,Hsp70 act,Mdm2 ligase inh,CHOP confirm
CCOc1cccc(CNc2ccc(O)cc2)c1OCc1ccc(Cl)cc1Cl,nt,101*,0,-16,112*
Cc1cccc(NC(=S)N(CCN(C)C)Cc2cccs2)c1,-25,5,0,-11,nt
C(=C1/CCCC2=C1Nc1ncnn1C2c1ccccc1)/c1ccccc1 (configuration not stated),nt,112*,0,-11,58
O=C(Nc1ccccc1C(F)(F)F)c1cc(-c2cccc(O)c2)on1,7,97*,0,-6,-9
Cc1ccc(-c2nc3ccccc3s2)cc1NC(=O)c1cc(-n2cnnc2)ccc1Cl,nt,100*,0,-8,0
N#CCCS(=O)(=O)c1nnnn1-c1ccccc1,21,nt,0,nt,nt
Cc1ccc(OCCCNCCO)c(Br)c1,nt,-21,1,-13,nt
NS(=O)(=O)c1ccc(N2N=C(c3ccccc3)CC2c2ccc(F)cc2)cc1 (configuration not stated),nt,105*,0,-18,-26
Cc1cccc(N2NC(=O)/C(=C/c3ccc(-c4ccc(Cl)c(C(=O)O)c4)o3)C2=O)c1,-1,-3,0,-25,nt
Cc1ccc(/C=C2\CCC3=C2OC(N)=C(C#N)C3c2ccc(C)cc2)cc1 (configuration not stated),nt,98*,-1,2,-75
CSc1ccccc1C(=O)N1CCN(c2ncccn2)CC1,-14,1,0,-3,nt
O=C(c1ccccc1)N1CCN(CC(O)COCC2CC=CCC2)CC1 (configuration not stated),-12,4,3,-33,nt
CN1C(N)=NC(=O)/C1=C/c1ccc(OC(F)(F)F)cc1,7,10,0,0,nt
O=C(Nc1ccc(C(F)(F)F)cc1)c1cc(-c2cccnc2)nc2ccc(Br)cc12,nt,102*,0,-26,93*
O=C(Nc1cc(C(F)(F)F)ccc1N1CCOCC1)c1ccccc1F,nt,67,0,4,nt
CCOC(=O)CN1C(c2ccc(O)cc2)Nc2ccc(Br)cc2C1c1ccccc1 (configuration not stated),-36,108*,0,nt,119*
Cc1ccccc1/C=N/n1c(-c2cc(-c3ccccc3)n[nH]2)n[nH]c1=S,-5,104*,nt,nt,57
CCc1cccc2c(/C=N/NC(=O)c3cccc(S(=O)(=O)Nc4ccccc4Cl)c3)c[nH]c12,-2,26,0,-4,nt
Cc1nnc(SCC(=O)Nc2cccc(S(=O)(=O)N(C)c3ccccc3)c2)s1,6,59,0,-2,nt
O=C(COc1ccc(Cl)cc1Cl)Nc1ccccn1,-9,100*,-1,-93,92*
CCCCOP(=O)(OCCCC)C1(NS(=O)(=O)c2ccccc2)C=CC(=O)c2ccccc21 (configuration not stated),nt,96*,0,-4,63
COc1cccc(C(=O)C(C#N)=C(SC)SC)c1,6,102*,nt,-1,118*
O=C(COc1ccccc1)OCc1csc(Nc2ccccc2)n1,-12,-9,0,-10,nt
Cc1cc(C)c(S(=O)(=O)NCCn2c(C)cc3ccccc32)c(C)c1,nt,102*,0,-12,75*
COc1ccc(C)cc1NC(=O)CCN1CC(C)OC(C)C1 (configuration not stated),-13,15,0,-17,nt
Cc1cc(C(=O)COC(=O)c2ccccc2O)c(C)n1Cc1cccs1,nt,109*,-1,-75,111*
COc1cccc(NC(=O)CSc2nnc(-c3cc(C)n(-c4ccccc4)c3C)o2)c1,0,98*,0,-14,85*
Oc1ccc(Br)cc1-c1cc(-c2ccccc2F)[nH]n1,nt,98*,0,-15,100*
